Data taken from the EternaBench riboswitch data.

Tested on: MS2 coat protein
Assay: apparent Kd, MS2 coat protein; higher = weaker binding; RNA-MaP array; FMN 200 µM where present
Procedure, shortened: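 The apparent Kd comes from binding curves fitted cluster by cluster, filtered, and summarised as a median. Those curves followed SNAP-549-labelled MS2 coat protein from 0.7 or 1.5 nM, doubling to 3 µM, on Illumina sequencing-chip clusters where stalled E. coli RNA polymerase had transcribed the designs, without and then with constant ligand. The buffer was 100 mM Tris-HCl pH 7.5, 80 mM KCl, 4 mM MgCl2, BSA, DTT, yeast tRNA and Tween-20, and green signal was normalised to red-channel RNA signal and control-cluster median Fmax.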

[1] = designed as: OFF switch for flavin mononucleotide, no ligand
[2] = ligand present: flavin mononucleotide, designed as: OFF switch for flavin mononucleotide
[3] = designed as: ON switch for flavin mononucleotide, no ligand
[4] = ligand present: flavin mononucleotide, designed as: ON switch for flavin mononucleotide

With “AUGUUGAGCAGUGUAUUAAGAUCACAUGAGGAUCACCCAUGUAGAAGGCACGAGCUGAUCGCUCGUGAGGAUAUGCAUCACUGC” the “apparent Kd” value [1] was 7.12 nM and the “apparent Kd” value [2] was 29.2 nM.
With “UGUGGCGGUCAGAAGGCAACGUUGACAUGAGGAUCACCCAUGUUACCCUUGAGGAUAUGGCGGGCCUCACGUCGGUGGUAAUGA” the “apparent Kd” value [3] was 93.8 nM and the “apparent Kd” value [4] was 23.3 nM.
For “AACUCACAUGAGGAUCACCCAUGUGAGGAUAUAUUAAUAUGUAUGUUAUUAUGUAUUGAUAGAAGGCGCGUGAU”, the “apparent Kd” value [1] was 46.3 nM and the “apparent Kd” value [2] was 49.1 nM.
For “GACAUCGCAGGAUAUUAGGGUUUGUACAUGAGGAUCACCCAUGUUAAUUGGGUUAAUGUCUAAGAAGGGCGGUGUC”, the “apparent Kd” value [1] was 147 nM and the “apparent Kd” value [2] was 240 nM.
In the case of “AAAAUCUAUAGAGGAUAUCGUUUUUAAAGAAAAUGAGAAGGCUAACAAUCAUGAGGACAUGAGGAUCACCCAUGUUGUGACCAU”, the “apparent Kd” value [3] is reported as 19.6 nM and the “apparent Kd” value [4] is reported as 10.2 nM.
“UUAUAAAGAGUGAGGAUAUGCUGGUCCUUGGAUCAGCAGAAGGCACAUGAGGAUCACCCAUGUAAAAUAAUAUU” was tested, and the “apparent Kd” value [1] was 28.4 nM and the “apparent Kd” value [2] was 41.2 nM.
With “GCGUGUUGAGGAUAUACGAACAUGUCGCCAGAUGUCAUGGUACAUGAGGAUCACCCAUGUAGAAGGUGGUACGC” the “apparent Kd” value [1] was 263 nM and the “apparent Kd” value [2] was 336 nM.
“UACAUGAGGAUCACCCAUGUUUUGUCGUGUAUGGUAUUUAUCUAGGAUAUCAAUUUGUUAAUUUAUGAGAAGGAGAAUAUUAAU” was tested, and the “apparent Kd” value [1] was 35.3 nM and the “apparent Kd” value [2] was 38.3 nM.
For “AACAUGGUAUCAGGAUAUGGGUGUCACAACCACUCAGAAGGGAUACCGAUGACAUGAGGAUCACCCAUGUCGCUAUUUACCUGU”, the “apparent Kd” value [3] was 17.2 nM and the “apparent Kd” value [4] was 7.98 nM.
“UUUUGGUCAGGAUAUUGUUAGUUUAGUUGUUUGUAUUAGUUCGAGAAGGGACAUGAGGAUCACCCAUGUGAUUU” was tested, and the “apparent Kd” value [1] was 99.2 nM and the “apparent Kd” value [2] was 102 nM.
With “AGCUACGUUUCGUAGCAGUGUCAUCGAGAAGGCCUUAAAACAUGAGGAUCACCCAUGUAUGCAUGGGAGGAUAUCGAUGAUACA” the “apparent Kd” value [3] was 31.7 nM and the “apparent Kd” value [4] was 6.98 nM.
“GGACGUCCCAUUAACAUGAGGAUCACCCAUGUCAAAAGACAUGAGGAUAUGGUACCUAAUUGGUACCAGAAGGCAUGGACGUCC” was tested, and the “apparent Kd” value [3] was 1210 nM and the “apparent Kd” value [4] was 106 nM.
With “AUAUUGUGAGGAUAUCCAAUAUAUGACAUGAGGAUCACCCAUGUUUCCACUCGUACCUCCGGAGAAGGCACUUAUA” the “apparent Kd” value [1] was 24.3 nM and the “apparent Kd” value [2] was 22.8 nM.
In the case of “GACAUGAGGAUCACCCAUGUCCUUCCAGAAGGCUGGCGCGCGAAACCUAAAUCAGUUCCGGGCACAGAGGAUAUGGGCAGUUGG”, the “apparent Kd” value [3] is reported as 67.2 nM and the “apparent Kd” value [4] is reported as 14.3 nM.
For “GCAGGAUAAGUGAGGAUAUACCUCUGGAUACAGAGGUAGAAGGCACAUGAGGAUCACCCAUGUCAUUCACCUGC”, the “apparent Kd” value [1] was 13.3 nM and the “apparent Kd” value [2] was 24.2 nM.
For “UCAUGUUAGCAGGAUAUGCUAUUUAUCUUUUAUGCAGAAGGGCUUACAUGAGGAUCACCCAUGUAUUAAGUCUU”, the “apparent Kd” value [1] was 18.9 nM and the “apparent Kd” value [2] was 52.5 nM.
In the case of “AUGUGCCGGUCAGGAUAUCAACCACAUUGGCCAUGAGAAGGGACAGCACAUGAGGAUCACCCAUGUACACGCUGUGCGGAUGGG”, the “apparent Kd” value [1] is reported as 273 nM and the “apparent Kd” value [2] is reported as 122 nM.
“CUCUUGUGAGGAUAUCGAAGAAAAGAAAAGAAAGAAAAGAACGAGAAGGCACAUGAGGAUCACCCAUGUAAGAA” was tested, and the “apparent Kd” value [1] was 57.2 nM and the “apparent Kd” value [2] was 171 nM.
For “UGAGCCUCGUGAGGAUAUACAUGAGGAUCACCCAUGUAAAUGAAAGAUAGCUCGAAACGAGCAAAGUAGAAGGCACGAGGCUCA”, the “apparent Kd” value [1] was 17.1 nM and the “apparent Kd” value [2] was 27.1 nM.
In the case of “GUGGUCAGACAUGAGGAUCACCCAUGUGGAAUAAAUAAGGGAGAGGAUAUAUAAUAUAGGAUAUAAUAGAAGGCUCGGUUGGUG”, the “apparent Kd” value [3] is reported as 82.5 nM and the “apparent Kd” value [4] is reported as 111 nM.
